In publication PMC4109633 (Drug Design, Development and Therapy, 2014):
Marks after values point to notes of the source that are not given here.

What was measured:
Type in all cases: cell-based
[1] = system: Salmonella typhimurium TA1535; assay: Cytotoxicity in liquid medium; details: mean ± SEM
Outline: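 TA1535 was grown in broth microdilution with test compound at 25, 50 or 100 µM. Viability was expressed as % of untreated control (mean ± SEM), triplicate.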

[2] = system: Salmonella typhimurium TA1535; assay: Ames Salmonella/microsomal mutagenicity assay; details: presence of S9 mix, spontaneous 67.0±6.1
[3] = system: Salmonella typhimurium TA1535; assay: Antimutagenicity assay against sodium azide; details: for NaN3 mutagenicity (revertant colonies/plate; mean ± SEM): NaN3 2 μg/plate, spontaneous 29.3±5.3
Outline: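 TA1535 was exposed to test compound at 10 or 20 µM with NaN₃ (2 µg/plate) in two schemes. In pre-exposure, compound and bacteria were shaken 30 min at 37°C before mutagen was added. In co-exposure, bacteria, mutagen and compound were incubated together 30 min at 37°C. Cells were then plated on minimal glucose agar, and revertants counted at 48 h, in triplicate. Mutant frequency = mutant colonies/viable colonies.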

[4] = system: Salmonella typhimurium TA1535; assay: Antimutagenicity assay against benzo[a]pyrene with S9 mix; details: for B[a]P mutagenicity (revertant colonies/plate; mean ± SEM): B[a]P 20 μM + S9 mix, spontaneous 105.0±13.1; for Mutant frequency (benzo[a]pyrene): mutant colonies/viable colonies
[5] = co-exposure, 20 μM, mutant colonies/viable colonies
[6] = pre-exposure, 10 μM, mutant colonies/viable colonies
[7] = pre-exposure, 20 μM, mutant colonies/viable colonies
[8] = co-exposure, 10 μM, mutant colonies/viable colonies

Compound	Viability at fluoroarylbichalcophene concentrations (% of control) ([1]; 25 μM)	Viability at fluoroarylbichalcophene concentrations (% of control) ([1]; 50 μM)	Viability at fluoroarylbichalcophene concentrations (% of control) ([1]; 100 μM)	Fluoroarylbichalcophene mutagenicity (revertant colonies/plate; mean ± SEM) ([2]; 10 μM) [revertant colonies/plate]	Fluoroarylbichalcophene mutagenicity (revertant colonies/plate; mean ± SEM) ([2]; 20 μM) [revertant colonies/plate]	NaN3 mutagenicity (revertant colonies/plate; mean ± SEM) ([3]; co-exposure, 10 μM) [revertant colonies/plate]	NaN3 mutagenicity (revertant colonies/plate; mean ± SEM) ([3]; co-exposure, 20 μM) [revertant colonies/plate]	Mutant frequency (sodium azide) [3, 5]	NaN3 mutagenicity (revertant colonies/plate; mean ± SEM) ([3]; pre-exposure, 10 μM) [revertant colonies/plate]	Mutant frequency (sodium azide) [3, 6]	NaN3 mutagenicity (revertant colonies/plate; mean ± SEM) ([3]; pre-exposure, 20 μM) [revertant colonies/plate]	Mutant frequency (sodium azide) [3, 7]	B[a]P mutagenicity (revertant colonies/plate; mean ± SEM) ([4]; co-exposure, 10 μM) [revertant colonies/plate]	B[a]P mutagenicity (revertant colonies/plate; mean ± SEM) ([4]; co-exposure, 20 μM) [revertant colonies/plate]	Mutant frequency (benzo[a]pyrene) ([4]; co-exposure, 20 μM)	B[a]P mutagenicity (revertant colonies/plate; mean ± SEM) ([4]; pre-exposure, 10 μM) [revertant colonies/plate]	Mutant frequency (benzo[a]pyrene) ([4]; pre-exposure, 10 μM)	B[a]P mutagenicity (revertant colonies/plate; mean ± SEM) ([4]; pre-exposure, 20 μM) [revertant colonies/plate]	Mutant frequency (benzo[a]pyrene) ([4]; pre-exposure, 20 μM)	Mutant frequency (sodium azide) [3, 8]	further results
N#Cc1ccc(-c2ccc(-c3ccco3)o2)c(F)c1 [Compound 4a, 4-(2,2′-Bifuran-5-yl)-3-fluorobenzonitrile]	100.0±8.5 % of control	66.3±5.6 ^a % of control	45.7±3.5 ^a % of control	63.3±5.5	69.7±7.0	75.0±2.3	34.3±4.9	0.69	47.7±6.5	0.99	26.0±5.5	0.52	270.0±19.0	268.0±16.6	4.14	267.0±11.0	4.04	267.7±13.0	4.14		Mutant frequency (benzo[a]pyrene) ([4]; co-exposure, 10 μM): 4.08
N#Cc1ccc(-c2ccc(-c3ccco3)o2)cc1F [Compound 4b, 4-(2,2′-Bifuran-5-yl)-2-fluorobenzonitrile]	88.3±7.4 % of control	64.7±6.6 ^a % of control	29.0±3.1 ^a % of control	64.3±4.0	71.3±4.0	35.3±2.8	32.7±5.5	0.64	69.7±8.0	1.28	48.3±5.0	0.95	193.0±15.7	154.7±16.5	2.41	239.3±10.5	3.72	238.0±7.6	3.70	0.65	Mutant frequency (benzo[a]pyrene) ([4]; co-exposure, 10 μM): 3.00
N#Cc1ccc(-c2ccc(-c3cccs3)o2)cc1F [Compound 4d, 2-Fluoro-4-(5-(thiophen-2-yl)furan-2-yl)benzonitrile]	71.7±5.0 % of control	59.7±4.7 ^a % of control	3.0±0.2 ^a % of control	68.7±6.0	67.7±6.1	47.7±2.7	49.7±6.4	0.94	36.0±2.7	0.69	29.7±4.0	0.56	287.7±16.0	204.0±5.3	3.29	271.0±16.5	4.12	271.0±12.2	4.37	0.92	Mutant frequency (benzo[a]pyrene) ([4]; co-exposure, 10 μM): 4.38; Antimutagenic potential against B[a]P ([4]; co-exposure, low concentration investigated): no significant activity
[N-]=[N+]=[N-].[Na+] [NaN3, sodium azide, reference compound]																					Mutant frequency, NaN3 alone ([3]; NaN3 without fluoroarylbichalcophene, mutant colonies/viable colonies): 2.65 (100)
Cl.N=C(N)c1ccc(-c2ccc(-c3cccs3)o2)cc1F [Compound 5d, 2-Fluoro-4-(5-(thiophen-2-yl)furan-2-yl)benzamidine hydrochloride salt]	105.7±4.6 % of control	65.3±3.9 ^a % of control	49.3±3.8 ^a % of control	65.0±7.0	67.7±6.0	43.3±6.8	20.0±1.0	0.40	65.0±5.0	1.14	44.3±4.5	0.88	109.7±8.3	101.0±6.0		261.0±8.5	4.19	216.7±14.3	3.28	0.76	
Cl.N=C(N)c1ccc(-c2ccc(-c3ccco3)o2)c(F)c1 [Compound 5a, 4-(2,2′-Bifuran-5-yl)-3-fluorobenzamidine hydrochloride salt]	102.3±10.2 % of control	63.3±9.0 ^a % of control	32.7±2.7 ^a % of control	61.0±4.8	65.7±5.8	73.3±4.1	39.0±8.1	0.76	57.7±11.0		22.3±2.1	0.44	102.0±12.1	98.3±9.5	1.65	209.7±10.3	3.26	201.0±11.0	3.37		
Cl.N=C(N)c1ccc(-c2ccc(-c3cccs3)o2)c(F)c1 [Compound 5c, 3-Fluoro-4-(5-(thiophen-2-yl)furan-2-yl)benzamidine hydrochloride salt]	71.3±6.4 % of control	58.7±4.2 ^a % of control	28.7±3.0 ^a % of control	70.0±5.9	66.0±3.5	25.7±1.8	24.0±3.0	0.47	102.0±7.2	1.91	33.3±8.7	0.65	110.7±10.5	111.0±10.2		148.7±9.8	2.23	124.0±5.3	2.02	0.48	Antimutagenic potential against NaN3 ([3]; pre-exposure, only at 20 μM): strong (40% or more reduction means strong antimutagenic activity)
